This note sets out measurements from ChEMBL document CHEMBL1811822, “P2-P1' macrocyclization of P2 phenylglycine based HCV NS3 protease inhibitors using ring-closing metathesis” (Bioorg Med Chem, 2011).

pEC50, pKi: −log10 of the molar value.

As a reminder, the pEC50 is the negative decadic logarithm of the EC50, by convention in mol/L. By pKi is commonly meant the Ki on a negative log10 scale, so that one unit is a factor of ten. Read a high pKi as a small Ki.

For the first test, the system named is Hepatitis C virus. Put plainly: Antiviral activity against HCV 1b infected in human HuH7 cells assessed as inhibition of viral replication by luciferase assay. Conditions: genotype 1b, Huh-7. The test is classed as functional, organism-based, Hepacivirus hominis.
As to `CCC[C@@H]1NC(=O)[C@@H](NC(=O)[C@@H](NC(=O)OC(C)(C)C)C(C)(C)C)c2ccc(Oc3cc(-c4ccccc4)nc4cc(OC)ccc34)c(c2)/C=C/CCCS(=O)(=O)NC1=O`, the negative-log EC50 (pEC50) was 5.22.

The subject of a further test is Hepatitis C virus. Put plainly: Antiviral activity against HCV. The test is classed as functional, organism-based, Hepacivirus hominis.
Details: not given
Regarding `COc1ccc2c(O[C@@H]3C[C@H]4C(=O)N[C@]5(C(=O)O)C[C@H]5/C=C\CCCCC[C@H](NC(=O)OC5CCCC5)C(=O)N4C3)cc(-c3csc(NC(C)C)n3)nc2c1` [CILUPREVIR], the pEC50 was 6.46.

Compound `CC(C)(C)OC(=O)N[C@H]1CCCCC/C=C\[C@@H]2C[C@@]2(C(=O)NS(=O)(=O)C2CC2)NC(=O)[C@@H]2C[C@@H](OC(=O)N3Cc4cccc(F)c4C3)CN2C1=O` [DANOPREVIR] had a pEC50 of 9.22.

Biological target in a further test: not listed separately
As to the kind of experiment: Inhibition of HCV NS3 protease.
Details: not given
Also noted: species or system Hepacivirus hominis. The method, boiled down: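 Full-length NS3 protein (protease–helicase/NTPase domains) from HCV genotype 1a, wild-type, with a 16-residue NS4A activating-region peptide. Protease activity was read by FRET. Enzyme at 1 nM was incubated 10 min at 30 °C in 50 mM HEPES, pH 7.5. Ki values were derived and reported with standard deviation.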
Take `C=CCCCS(=O)(=O)NC(=O)[C@H](CCC)NC(=O)[C@@H](NC(=O)[C@@H](NC(=O)OC(C)(C)C)C(C)(C)C)c1ccc(Oc2cc(-c3ccccc3)nc3cc(OC)ccc23)c(C=C)c1`: the pKi was 7.20.

`C=CCCCS(=O)(=O)NC(=O)[C@H](CCC)NC(=O)[C@H](NC(=O)[C@@H](NC(=O)OC(C)(C)C)C(C)(C)C)c1ccc(Oc2cc(-c3ccccc3)nc3cc(OC)ccc23)c(C=C)c1` gave a negative-log Ki (pKi) of 7.32.

The compound `COc1ccc2c(O[C@@H]3C[C@H]4C(=O)N[C@]5(C(=O)O)C[C@H]5/C=C\CCCCC[C@H](NC(=O)OC5CCCC5)C(=O)N4C3)cc(-c3csc(NC(C)C)n3)nc2c1` [CILUPREVIR] gave a pKi of 7.40.

Biological target in another test: not listed separately
Put plainly: Inhibition of protease activity of full-length HCV genotype 1a NS3 protease by FRET assay.
Details: not given
Turning to `CCC[C@@H]1NC(=O)[C@H](NC(=O)[C@@H](NC(=O)OC(C)(C)C)C(C)(C)C)c2ccc(Oc3cc(-c4ccccc4)nc4cc(OC)ccc34)c(c2)/C=C\CC2(CC2)S(=O)(=O)NC1=O`, the pKi was 6.06.

With `CCC[C@@H]1NC(=O)[C@@H](NC(=O)[C@@H](NC(=O)OC(C)(C)C)C(C)(C)C)c2ccc(Oc3cc(-c4ccccc4)nc4cc(OC)ccc34)c(c2)/C=C\Cc2ccccc2S(=O)(=O)NC1=O`, the pKi was 6.72.

In the case of `CCC[C@@H]1NC(=O)[C@@H](NC(=O)[C@@H](NC(=O)OC(C)(C)C)C(C)(C)C)c2ccc(Oc3cc(-c4ccccc4)nc4cc(OC)ccc34)c(c2)/C=C\c2ccccc2S(=O)(=O)NC1=O`, the pKi is 6.77.

The compound `CCC[C@@H]1NC(=O)[C@@H](NC(=O)[C@@H](NC(=O)OC(C)(C)C)C(C)(C)C)c2ccc(Oc3cc(-c4ccccc4)nc4cc(OC)ccc34)c(c2)/C=C/c2ccccc2S(=O)(=O)NC1=O` gave a pKi of 6.82.

The compound `CCC[C@@H]1NC(=O)[C@@H](NC(=O)[C@@H](NC(=O)OC(C)(C)C)C(C)(C)C)c2ccc(Oc3cc(-c4ccccc4)nc4cc(OC)ccc34)c(c2)CCCc2ccccc2S(=O)(=O)NC1=O` gave a pKi of 6.60.

Turning to `CCC[C@@H]1NC(=O)[C@@H](NC(=O)[C@@H](NC(=O)OC(C)(C)C)C(C)(C)C)c2ccc(Oc3cc(-c4ccccc4)nc4cc(OC)ccc34)c(c2)/C=C\CC2(CC2)S(=O)(=O)NC1=O`, the pKi was 6.96.

`CCC[C@@H]1NC(=O)[C@@H](NC(=O)[C@@H](NC(=O)OC(C)(C)C)C(C)(C)C)c2ccc(Oc3cc(-c4ccccc4)nc4cc(OC)ccc34)c(c2)/C=C\CCCS(=O)(=O)NC1=O` showed a negative logarithm of the Ki (pKi) of 6.41.

As for `CCC[C@@H]1NC(=O)[C@@H](NC(=O)[C@@H](NC(=O)OC(C)(C)C)C(C)(C)C)c2ccc(Oc3cc(-c4ccccc4)nc4cc(OC)ccc34)c(c2)/C=C/CCCS(=O)(=O)NC1=O`, the negative-log Ki (pKi) is 6.62.

`CCC[C@@H]1NC(=O)[C@H](NC(=O)[C@@H](NC(=O)OC(C)(C)C)C(C)(C)C)c2ccc(Oc3cc(-c4ccccc4)nc4cc(OC)ccc34)c(c2)/C=C\CCCS(=O)(=O)NC1=O` had a pKi of 6.12.

Compound `CCC[C@@H]1NC(=O)[C@@H](NC(=O)[C@@H](NC(=O)OC(C)(C)C)C(C)(C)C)c2ccc(Oc3cc(-c4ccccc4)nc4cc(OC)ccc34)c(c2)/C=C\CCS(=O)(=O)NC1=O` showed a pKi of 6.86.

Take `CCC[C@@H]1NC(=O)[C@@H](NC(=O)[C@@H](NC(=O)OC(C)(C)C)C(C)(C)C)c2ccc(Oc3cc(-c4ccccc4)nc4cc(OC)ccc34)c(c2)/C=C/CCCCS(=O)(=O)NC1=O`: the pKi was 6.03.

In turn, `CCC[C@@H]1NC(=O)[C@H](NC(=O)[C@@H](NC(=O)OC(C)(C)C)C(C)(C)C)c2ccc(Oc3cc(-c4ccccc4)nc4cc(OC)ccc34)c(c2)/C=C/CCCCS(=O)(=O)NC1=O` showed a pKi of 6.15.

With `CCC[C@@H]1NC(=O)[C@@H](NC(=O)[C@@H](NC(=O)OC(C)(C)C)C(C)(C)C)c2ccc(Oc3cc(-c4ccccc4)nc4cc(OC)ccc34)c(c2)/C=C\CCCCS(=O)(=O)NC1=O`, the pKi is 6.49.

`CCC[C@@H]1NC(=O)[C@@H](NC(=O)[C@@H](NC(=O)OC(C)(C)C)C(C)(C)C)c2ccc(Oc3cc(-c4ccccc4)nc4cc(OC)ccc34)c(c2)CCCCCCS(=O)(=O)NC1=O` showed a pKi of 6.24.

As to `CCC[C@@H]1NC(=O)[C@@H](NC(=O)[C@@H](NC(=O)OC(C)(C)C)C(C)(C)C)c2ccc(Oc3cc(-c4ccccc4)nc4cc(OC)ccc34)c(c2)C/C=C/CS(=O)(=O)NC1=O`, the pKi was 6.65.

As for `CCC[C@@H]1NC(=O)[C@@H](NC(=O)[C@@H](NC(=O)OC(C)(C)C)C(C)(C)C)c2ccc(Oc3cc(-c4ccccc4)nc4cc(OC)ccc34)c(c2)C/C=C/CCS(=O)(=O)NC1=O` (mixture of isomers), the negative logarithm of the Ki (pKi) was 6.33.
